According to ChEMBL document CHEMBL1671806, “New imidazolidinedione derivatives as antimalarial agents” (Bioorg Med Chem, 2011):
Values after ≈ are worked out from the molar mass of the structure shown. Active and inactive are the calls of the source. The rule behind the calls is not given here.

Experiments:
Plasmodium falciparum [1] = test: Antimicrobial activity against Plasmodium falciparum W2 by microdilution method; format: functional, organism-based
Mus musculus = species: Mus musculus; test: Metabolic stability in mouse liver microsome by LC-MS/MS method; settings: liver microsomes
Homo sapiens = species: Homo sapiens; test: Metabolic stability in human liver microsome by LC-MS/MS method; settings: liver microsomes
Plasmodium falciparum [2] = test: Antimicrobial activity against Plasmodium falciparum TM91C235 by microdilution method; format: functional, organism-based
[3] = Toxicity in Plasmodium berghei sporozoites infected orally dosed mouse administered for three consecutive days one day before infection; format: organism-based; settings: in vivo, po
Outline: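 Mice received P. berghei sporozoites. Each compound was ground and suspended in hydroxyethylcellulose plus Tween 80, then given orally at several dose levels up to 320 mg/kg/day. Dosing was once daily for three consecutive days: the day before, 4 h before, and the day after sporozoite inoculation.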

Plasmodium berghei [4] = test: Antiplasmodial activity against Plasmodium berghei sporozoites infected in orally dosed mouse administered for three consecutive days one day before infection; format: functional; settings: po, 24 h, read-out: MED
Outline: (§1)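 Mice were inoculated with P. berghei sporozoites. For oral dosing, compounds were ground and suspended in hydroxyethylcellulose plus Tween 80; for sc dosing, they were suspended in peanut oil. Doses were given once daily on three consecutive days: the day before, 4 h before, and the day after inoculation. Several dose levels were used, up to 320 mg/kg/day. Cure was scored.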

Plasmodium falciparum [5] = test: Antimicrobial activity against Plasmodium falciparum D6 by microdilution method; format: functional, organism-based
Plasmodium cynomolgi [6] = test: Antiplasmodial activity against Plasmodium cynomolgi sporozoites infected in Rhesus monkey assessed as delay in detection of parasites in blood at 30 mg/kg/day, im administered for three consecutive days before infection; format: functional; settings: route intramuscular
Plasmodium cynomolgi [7] = test: Antiplasmodial activity against Plasmodium cynomolgi sporozoites infected in Rhesus monkey assessed as duration for detection of parasites in blood at 30 mg/kg/day, im administered for three consecutive days before infection (reference value: 8 days); format: functional; settings: route intramuscular
Plasmodium berghei [8] = test: Antiplasmodial activity against Plasmodium berghei sporozoites infected in orally dosed mouse assessed as cure from infection 160 mg/kg/day, po administered for three consecutive days before infection measured after at day 31; format: functional, organism-based; outline: as §1
Plasmodium cynomolgi [9] = test: Antiplasmodial activity against Plasmodium cynomolgi sporozoites infected in Rhesus monkey assessed as duration for detection of parasites in blood at 50 mg/kg/day, po administered for three consecutive days before infection (reference value: 8 days); format: functional
Plasmodium cynomolgi [10] = test: Antiplasmodial activity against Plasmodium cynomolgi sporozoites infected in Rhesus monkey assessed as delay in detection of parasites in blood at 50 mg/kg/day, po administered for three consecutive days before infection; format: functional
Plasmodium cynomolgi [11] = test: Antiplasmodial activity against Plasmodium cynomolgi sporozoites infected in Rhesus monkey assessed as relapse time at 10 mg/kg/day, po administered for 7 consecutive days
Plasmodium cynomolgi [12] = test: Antiplasmodial activity against Plasmodium cynomolgi sporozoites infected in Rhesus monkey assessed as delay in detection of parasites in blood at 1.78 mg/kg/day, po administered for three consecutive days before infection; format: functional
Plasmodium cynomolgi [13] = test: Antiplasmodial activity against Plasmodium cynomolgi sporozoites infected in Rhesus monkey assessed as duration for detection of parasites in blood at 1.78 mg/kg/day, po administered for three consecutive days before infection (reference value: 8 days); format: functional
Plasmodium cynomolgi [14] = test: Antiplasmodial activity against Plasmodium cynomolgi sporozoites infected in Rhesus monkey assessed as duration for detection of parasites in blood at 0.316 mg/kg/day, po administered for three consecutive days before infection (reference value: 8 days); format: functional
Plasmodium cynomolgi [15] = test: Antiplasmodial activity against Plasmodium cynomolgi sporozoites infected in Rhesus monkey assessed as delay in detection of parasites in blood at 0.316 mg/kg/day, po administered for three consecutive days before infection; format: functional
[16] = Plasmodium falciparum, W2, read-out: IC50
[17] = Plasmodium falciparum, TM91C235, read-out: IC50
[18] = Plasmodium falciparum, D6, read-out: IC50

Structure (SMILES)	IC50 (Plasmodium falciparum [1]; [16]) [µg/mL]	half-life (Mus musculus) [h]	half-life (Homo sapiens) [h]	IC50 (Plasmodium falciparum [2]; [17]) [µg/mL]	MTD at 3 days [3] [mg/kg/day]	minimal effective dose (Plasmodium berghei [4]) [mg/kg/day]	IC50 (Plasmodium falciparum [5]; [18]) [µg/mL]	Time (Plasmodium cynomolgi [6]) [days]	Time (Plasmodium cynomolgi [7]) [days]	Activity (Plasmodium berghei [8])	IC50 (Plasmodium falciparum [1]) [µg/mL]	IC50 (Plasmodium falciparum [5]) [µg/mL]	Time (Plasmodium cynomolgi [9]) [days]	Time (Plasmodium cynomolgi [10]) [days]	IC50 (Plasmodium falciparum [2]) [µg/mL]	Time (Plasmodium cynomolgi [11]) [days]	Time (Plasmodium cynomolgi [12]) [days]	Time (Plasmodium cynomolgi [13]) [days]	Time (Plasmodium cynomolgi [14]) [days]	Time (Plasmodium cynomolgi [15]) [days]
CC(C)N1C(=O)C(=O)N=C1/N=C(\NOCc1ccccc1)Nc1ccc(Cl)c(Cl)c1	> 5	0.214	> 1	> 5	≥ 160	> 160	> 5	19	27	–	–	–	–	–	–	–	–	–	–	–
CON/C(=N\C1=NC(=O)C(=O)N1C(C)C)Nc1ccc(Cl)c(Cl)c1	> 5	> 1	> 1	> 5	< 40	≥ 40	> 5	–	–	Active	–	–	–	–	–	–	–	–	–	–
CC(C)N1C(=O)C(=O)N=C1/N=C(\NCCCCN1CCCC1)Nc1ccc(Cl)c(Cl)c1	2.3 (≈ 4.92 µM)	> 1	> 1	> 5	≥ 160	> 160	1.55 (≈ 3.32 µM)	–	–	–	2.3 (≈ 4.92 µM)	1.55 (≈ 3.32 µM)	–	–	–	–	–	–	–	–
CC(C)N/C(=N\C1=NC(=O)C(=O)N1C(C)C)Nc1ccc(Cl)c(Cl)c1	> 6	> 1	> 1	–	≥ 160	160	> 6	54	62	Active	–	–	11	3	–	–	–	–	–	–
CC(C)N1C(=O)C(=O)N=C1/N=C(\NCCN(C)C)Nc1ccc(Cl)c(Cl)c1	> 5	> 1	> 1	> 5	≥ 160	> 160	> 5	–	–	–	–	–	–	–	–	–	–	–	–	–
CC(C)N1C(=O)C(=O)N=C1/N=C(\NCCCN(C)C)Nc1ccc(Cl)c(Cl)c1	> 5	> 1	> 1	> 5	≥ 160	> 160	> 5	–	–	–	–	–	–	–	–	–	–	–	–	–
CC(C)N1C(=O)C(=O)N=C1/N=C(\NCC(C)(C)C)Nc1ccc(Cl)c(Cl)c1	0.37 (≈ 0.897 µM)	> 1	> 1	0.95 (≈ 2.3 µM)	≥ 320	160	1.1 (≈ 2.67 µM)	–	–	Active	0.37 (≈ 0.897 µM)	1.1 (≈ 2.67 µM)	–	–	0.95 (≈ 2.3 µM)	–	–	–	–	–
CCN(CC)CCCC(C)Nc1ccnc2cc(Cl)ccc12 (stereo unspecified) [CHLOROQUINE]	–	–	–	–	–	–	–	–	–	–	–	–	–	–	–	11	–	–	–	–
CC(C)N1C(=O)C(=O)N=C1/N=C(/Nc1ccc(Cl)c(Cl)c1)NC(C)(C)C	1.15 (≈ 2.89 µM)	> 1	> 1	1.36 (≈ 3.41 µM)	≥ 320	> 320	0.72 (≈ 1.81 µM)	–	–	–	1.15 (≈ 2.89 µM)	0.72 (≈ 1.81 µM)	–	–	1.36 (≈ 3.41 µM)	–	–	–	–	–
CCN/C(=N\C1=NC(=O)C(=O)N1C(C)C)Nc1ccc(Cl)c(Cl)c1	1.67 (≈ 4.51 µM)	> 1	> 1	> 5	≥ 160	> 160	> 5	–	–	–	1.67 (≈ 4.51 µM)	–	–	–	–	–	–	–	–	–
COc1cc(NC(C)CCCN)c2ncccc2c1 (stereo unspecified) [PRIMAQUINE]	–	–	–	–	–	–	–	–	–	–	–	–	–	–	–	–	5	13	–	–
CC(C)N1C(=O)C(=O)N=C1/N=C(\NCc1ccccc1)Nc1ccc(Cl)c(Cl)c1	1.3 (≈ 3.01 µM)	> 1	> 1	> 5	≥ 320	> 320	2.36 (≈ 5.46 µM)	–	–	–	1.3 (≈ 3.01 µM)	2.36 (≈ 5.46 µM)	–	–	–	–	–	–	–	–
CC(C)N1C(=O)C(=O)N=C1/N=C(\NCCN1CCCC1)Nc1ccc(Cl)c(Cl)c1	1.32 (≈ 3 µM)	0.886	> 1	> 5	≥ 160	> 160	> 5	–	–	–	1.32 (≈ 3 µM)	–	–	–	–	–	–	–	–	–
CC(C)N1C(=O)C(=O)N=C1/N=C(\Nc1ccccc1)Nc1ccc(Cl)c(Cl)c1	0.88 (≈ 2.1 µM)	> 1	> 1	2.6 (≈ 6.22 µM)	≥ 160	> 160	2.16 (≈ 5.16 µM)	–	–	–	0.88 (≈ 2.1 µM)	2.16 (≈ 5.16 µM)	–	–	2.6 (≈ 6.22 µM)	–	–	–	–	–
CN/C(=N\C1=NC(=O)C(=O)N1C(C)C)Nc1ccc(Cl)c(Cl)c1	> 5	> 1	> 1	> 5	≥ 320	> 320	> 5	–	–	–	–	–	–	–	–	–	–	–	–	–
CC(C)N1C(=O)C(=O)N=C1/N=C(\NOC(C)(C)C)Nc1ccc(Cl)c(Cl)c1	1.14 (≈ 2.75 µM)	> 1	> 1	3.36 (≈ 8.11 µM)	≥ 160	> 160	2.75 (≈ 6.64 µM)	–	–	–	1.14 (≈ 2.75 µM)	2.75 (≈ 6.64 µM)	–	–	3.36 (≈ 8.11 µM)	–	–	–	–	–
CCON/C(=N\C1=NC(=O)C(=O)N1C(C)C)Nc1ccc(Cl)c(Cl)c1	> 5	> 1	> 1	> 5	< 40	160	> 5	–	–	Active	–	–	–	–	–	–	–	–	–	–
CC(C)N1C(=O)C(=O)N=C1/N=C(\NCCCCCCNC(=O)OC(C)(C)C)Nc1ccc(Cl)c(Cl)c1	1.46 (≈ 2.7 µM)	0.182	0.208	> 5	≥ 160	> 160	> 5	–	–	–	1.46 (≈ 2.7 µM)	–	–	–	–	–	–	–	–	–
COc1cc(C)c2c(Oc3cccc(C(F)(F)F)c3)c(OC)cc(NC(C)CCCN)c2n1 (stereo unspecified) [TAFENOQUINE]	–	–	–	–	–	–	–	–	–	–	–	–	–	–	–	–	–	–	10	2
C=CCON/C(=N\C1=NC(=O)C(=O)N1C(C)C)Nc1ccc(Cl)c(Cl)c1	6.7 (≈ 16.8 µM)	> 1	> 1	> 15	120	160	8.5 (≈ 21.3 µM)	–	–	Active	6.7 (≈ 16.8 µM)	8.5 (≈ 21.3 µM)	–	–	–	–	–	–	–	–
CCCCCCN/C(=N\C1=NC(=O)C(=O)N1C(C)C)Nc1ccc(Cl)c(Cl)c1	2.62 (≈ 6.15 µM)	0.131	–	2.8 (≈ 6.57 µM)	≥ 160	> 160	1.35 (≈ 3.17 µM)	–	–	–	2.62 (≈ 6.15 µM)	1.35 (≈ 3.17 µM)	–	–	2.8 (≈ 6.57 µM)	–	–	–	–	–
CC(C)N1C(=O)C(=O)N=C1/N=C(/Nc1ccc(Cl)c(Cl)c1)NC1C2CC3CC(C2)CC1C3 (stereo unspecified)	2.68 (≈ 5.63 µM)	0.124	0.093	2.07 (≈ 4.35 µM)	≥ 320	> 320	0.81 (≈ 1.7 µM)	–	–	–	2.68 (≈ 5.63 µM)	0.81 (≈ 1.7 µM)	–	–	2.07 (≈ 4.35 µM)	–	–	–	–	–
CCN(CC)CCN/C(=N\C1=NC(=O)C(=O)N1C(C)C)Nc1ccc(Cl)c(Cl)c1	> 5	0.294	0.525	> 5	≥ 160	> 160	> 5	–	–	–	–	–	–	–	–	–	–	–	–	–
